# Screening results from PubChem BioAssay.
# Only a selection was taken, and hits are over-represented in it overall.
# MPTP block: inhibitors of mitochondrial permeability transition pore | 360,000 compounds, 1.4% hits | AID 602449 | isolated mouse mitochondria, Ca2+ swelling absorbance, 30 min | inhibition, % at 10 µM;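 active = inhibition of 50% or more, scaled per plate between neutral and stimulator controls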
# T cruzi repl: T. cruzi replication inhibition; inhibition, % (no concentration beside the values); 300,000 compounds, 1.4% hits; AID 1885; T. cruzi beta-gal in NIH3T3, luminescence, 90 h;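 active = mean inhibition across valid replicates above about 55%, limit read from the data; inconclusive = mean below that limit but half or more replicates reach it; inactive = mean below it, under half of replicates reach it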;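 also: signal also drops with host cell toxicity which is not excluded here; higher percent means less beta-gal luminescence so fewer parasites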
#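 compound dosing = single 50 nL compound addition per well in DMSO | material = NIH/3T3 host cells with β-galactosidase reporter T. cruzi | input = 5,000 host fibroblasts per well | timing = ≥90 h infection period, 3 h prior cell attachment | read-out basis = percent inhibition of parasite-derived β-gal signal | detection = GalScreen β-gal luminescence, detergent lysis, 60 min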
# Redox H2O2 prof: compounds producing H2O2 with reducing agent – biochemical, NIH compound library profiling, artefact control for MLSCN library redox annotation, primary screen; activation, % at 10 µM; 200,000 compounds, 0.03% hits; DTT-dependent redox cycling H2O2, phenol red/HRP absorbance; 100% = 100 µM peroxide control, 0% = buffer; AID 878;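 active = activation of at least 50% relative to the plate's high and low controls in the primary single-dose screen; inactive = activation below 50%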;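 also: compound incubated with DTT at 0.8 mM final as the reducing agent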
# Lipid droplet: hepatic lipid droplet formation modulation | AML12 mouse hepatocytes, oleate lipid droplets, BODIPY imaging | inhibition, % at 6.5 µM | 240,000 compounds, 0.4% hits | AID 1656;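 active = lipid droplet intensity inhibited by at least 50%, with more than 500 cells counted; inconclusive = wells with under 300 cells, treated as cytotoxic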
#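 Test system: AML12 hepatocytes (mouse); reagent: oleate loading, 100 µM; dosing: one dose, 6.5 µM compound; incubation: overnight exposure; signal: fluorescence imaging, 20x objective, two fields per well; read-out basis: % inhibition of corrected integrated BODIPY droplet signal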
# L major viab: reduces viability of Leishmania major promastigotes; resazurin fluorescence viability; 200,000 compounds, 9% hits; AID 1063; inhibition, % at 10 µM; in the data active = inhibition above about 50%;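 also: promastigotes grown with compound for 44 hours at 28 °C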
# Rh123 counter: Rhodamine 123 counter-screen of mitochondrial pore hits; inhibition, % at 10 µM; shares compounds with MPTP block; 5,000 compounds, 78% hits; isolated mitochondria, membrane potential, Rhodamine 123 fluorescence; in the data active = inhibition above about 22%
# MPTP abs DR: MPTP inhibition, dose response swelling confirmation; shares compounds with MPTP block; isolated mitochondria swelling, absorbance; IC50, µM; 780 compounds, 58% hits; in the data active = IC50 below about 20 µM
# MPTP cs DR: counter-screen for mitochondrial permeability transition pore inhibitors, dose response. IC50, µM. shares compounds with MPTP block. 780 compounds, 49% hits. isolated mitochondria counterscreen, fluorescence read-out; in the data active = IC50 below about 80 µM
# Numbers stand for hits; n = inactive; u = inconclusive; x = no result given.
SMILES,MPTP block,T cruzi repl,Redox H2O2 prof,Lipid droplet,L major viab,Rh123 counter,others
O=[N+]([O-])c1cc(S(=O)(=O)C(F)(F)F)ccc1Sc1nc2ccccc2[nH]1,57,n,n,n,100,91,
Cc1sc(NC(=O)/C=C/c2ccco2)c(C(=O)OC(C)C)c1C,52.2,n,n,n,n,n,MPTP abs DR=n;MPTP cs DR=n
O=S(=O)(Nc1ncnc2scc(-c3ccc(F)cc3)c12)c1cc(F)ccc1F,57.1,n,x,n,x,74.9,
O=C(Cn1ccc2ccccc2c1=O)NCC(=O)N1CCCCC1,n,n,x,n,x,x,
NC(=O)CCN1CCN(CCOC2Cc3cc(Cl)ccc3Sc3ccccc32)CC1 (stereo not drawn),61.6,n,n,n,90.6,n,MPTP abs DR=n;MPTP cs DR=n
Oc1ccccc1/C=N/NC(=S)NC1CC2CCC1C2 (stereo not drawn),53.7,n,x,n,x,66.6,
CN1CCC(OC(=O)c2ccco2)CC1,n,n,n,n,n,x,
Clc1ccc(OCCCN2CCCCC2)c(Br)c1,78,n,n,n,99,n,MPTP abs DR=n;MPTP cs DR=n
Cc1ccc(OCCCCn2ccnc2C)c(C)c1,61,n,n,n,89,27,
CCOC(CNC(=O)Cn1nc(C)c2ccccc21)OCC,n,n,n,n,n,x,
C/C=C/c1cnc2c(c1)C(=O)N([C@H](C)CO)C[C@H](C)[C@@H](CN(C)C(=O)CN1CCOCC1)O2,n,x,x,x,x,x,
CC(C(=O)NCC1CCCO1)n1cc([N+](=O)[O-])cn1 (stereo not drawn),n,n,n,n,n,x,
CCc1c(C#N)c(SCc2c(C)noc2C)nc2c1C(=O)CC(C)(C)C2,n,n,n,n,n,x,
CN(C)CC#Cc1cccc(-c2nc(C(=O)O)cc3c2[C@@H](CCO)N(S(=O)C(C)(C)C)C3)c1 (stereo partly drawn),n,x,x,x,x,x,
CCc1nn2c(N3CCOCC3)cc(C)nc2c1-c1ccccc1,n,n,x,n,x,x,
Fc1ccc(NC(=S)N2CCCN(c3ccc(C(F)(F)F)cn3)CC2)c(F)c1,71.2,n,x,n,x,44.5,
CCOC(=O)c1sc(=S)n(C)c1NC(=O)c1cccc(Br)c1,51,n,x,n,x,76,
Cc1ccsc1C(=O)OCC(=O)N1CC(C)CC(C)C1 (stereo not drawn),n,x,x,x,x,x,
O=C(Nc1ccc(Cl)c(Cl)c1)Nc1cc(C(=O)N2CCOCC2)ccc1N1CCCCC1,94.6,n,n,x,n,n,MPTP abs DR=18.2;MPTP cs DR=<2.5
O=C(Oc1ccc2ccc(OC(=O)N3CCCCCC3)cc2c1)N1CCCCCC1,69,n,n,n,n,81,
COc1ccc(Cn2nnnc2C(c2ccc(C)cc2)N2CCN(C3CCCC3)CC2)cc1 (stereo not drawn),77,n,n,x,n,n,MPTP abs DR=n;MPTP cs DR=n
FC(F)(F)c1cc(CCN2CCNC[C@@H]2Cc2ccccc2)cc(C(F)(F)F)c1,92,n,x,x,x,n,
COCCCNCCOc1ccc(C(C)(C)c2ccccc2)cc1,97,61,n,n,100,n,MPTP abs DR=5.7;MPTP cs DR=n
COc1cccc(C(=O)N2[C@H](COCc3ccccc3)C=CS2(=O)=O)c1,n,x,x,x,x,x,
CC(C)(C)OC(=O)N1CCC[C@H]1C(=O)N/N=C/c1cccc2nccnc12,n,n,x,n,x,x,
SMILES,MPTP block,T cruzi repl,Redox H2O2 prof,Lipid droplet,L major viab,Rh123 counter,others
COc1ccc(/C=N/N2CCN(c3ccncc3S(=O)(=O)N3CCCCC3)CC2)cc1,n,n,n,n,n,x,
O=C(/C(=N\Nc1ccc(Br)cc1)Sc1nnnn1-c1ccccc1)c1ccccc1,90.5,n,n,n,n,74.1,
O=C(COC(=O)c1cc(=O)[nH]c2ccccc12)Nc1ccccc1F,n,x,x,x,x,x,
O=C(CCN1C(=O)/C(=C/c2ccc(Cl)cc2)SC1=S)NCCCn1ccnc1,60,n,x,n,x,72,
CC(=O)Nc1ccc(S(=O)(=O)Nc2ccc3nc(C)sc3c2)cc1,59,x,x,x,x,83,
CCCCn1nnnc1C(c1cc2ccccc2o1)N(CCN(C)C)Cc1ccccc1 (stereo not drawn),n,x,x,x,x,x,
Cn1c(CN2CCN(C(=O)c3ccccc3Cl)CC2)nc2cc([N+](=O)[O-])ccc21,n,n,n,n,n,x,
COc1cc(CNCCO)cc(Cl)c1OCc1ccccc1Cl,80.0,n,n,n,98.8,n,MPTP abs DR=5.51;MPTP cs DR=n
CN(C(=O)c1cccc(S(=O)(=O)N2CCOCC2)c1)c1c(N)n(Cc2ccccc2)c(=O)[nH]c1=O,n,x,x,x,x,x,
CN(C)c1ccc(/C=C/c2ccc3ccccc3[n+]2C)cc1,108.6,60.0,n,n,100.4,68.2,
CC1CC(=O)Nc2ccccc2N1S(=O)(=O)c1cccc(Cl)c1 (stereo not drawn),n,n,n,n,n,x,
Cc1nc2ccc(NS(=O)(=O)c3ccc(Br)cc3)cc2s1,81,x,x,x,x,99,
O=C(CSc1nnc(-c2cccnc2)s1)Nc1ccnc2ccccc12,103.8,n,n,n,n,73.4,
COc1ccc(S(=O)(=O)Nc2ccc3c(c2)CC(=O)N([C@@H](C)CO)C[C@H](C)[C@@H](CN(C)S(=O)(=O)c2ccc(F)cc2)O3)cc1,n,x,x,x,x,x,
O=[N+]([O-])c1ccc(-c2cnc(SC(c3ccccc3)c3ccccc3)[nH]2)cc1,90,n,n,n,n,76,
CCOc1ccc(NC(=O)CCC(=O)N/N=C2\CCCc3ccccc32)cc1,n,x,x,n,x,x,
CS(=O)(=O)NCCSCc1c(F)cccc1Cl,n,n,n,n,n,x,
COc1ccc2ncc(S(=O)(=O)c3ccccc3)c(N3CCC4(CC3)OCCO4)c2c1,n,n,n,n,n,x,
CC(=O)c1ccc(NC(=S)NCc2ccc(Cl)cc2Cl)cc1,95,n,n,n,n,94,
O=C(NC(NC(=S)Nc1ccccc1)C(Cl)(Cl)Cl)c1cccc(Cl)c1 (stereo not drawn),96.2,65.1,n,x,74.9,77.3,
CN1CCC(OC(=O)c2cc3cc(Cl)cc(Cl)c3oc2=O)CC1,n,n,x,n,x,x,
Cc1nc2ccc(NC(=O)c3ccc(Cl)c(S(=O)(=O)N(C)c4ccccc4)c3)cc2s1,74.3,n,n,n,100.1,68.7,
O=C(Nc1ccccc1Cl)c1cc(C2CCCCN2C(=O)CCCc2ccccc2)on1 (stereo not drawn),n,x,x,x,x,x,
CC(=O)c1ccc(N2CCN(C(=S)Nc3cccc(F)c3)CC2)cc1,n,n,n,x,n,x,
Cc1ccc(S(=O)(=O)N2CCOCC2)cc1C(=O)OC(C)C(=O)c1ccccc1 (stereo not drawn),n,n,x,x,x,x,
Cc1ccc(S(=O)(=O)N2CCCCC2)cc1NCC(=O)Nc1ccc(Br)cc1F,66,x,x,x,x,94,
CCOC(=O)c1ccc(N2CCN(c3ccccc3F)CC2)c(NC(=O)Nc2cccc(OC)c2)c1,78.5,69.6,n,56.9,n,83.8,
COc1ccc(NS(=O)(=O)c2cccc(NC(=O)c3ccc(S(=O)(=O)N4CCCCCC4)cc3)c2)cc1,84,n,n,n,97,86,
